ChEMBL document CHEMBL4118073, “Evaluation of the antidepressant therapeutic potential of isocyanine and pseudoisocyanine analogues of the organic cation decynium-22” (Eur J Med Chem, 2017)

Assays:
[1] = test system: Mus musculus; test: Toxicity in mouse assessed as suppression of locomotion at 0.1 mg/kg, ip measured for 5 mins; type: organism-based; details: in vivo
[2] = target: T1, Alpha-1 adrenergic receptor (Mus musculus, UniProt P97714+P97717+P97718); test: Displacement of [3H]prazosin from alpha1 adrenoceptor in C57BL/6 mouse hippocampal homogenates after 40 mins by liquid scintillation counting method
T1 sequence (P97714 whole entry): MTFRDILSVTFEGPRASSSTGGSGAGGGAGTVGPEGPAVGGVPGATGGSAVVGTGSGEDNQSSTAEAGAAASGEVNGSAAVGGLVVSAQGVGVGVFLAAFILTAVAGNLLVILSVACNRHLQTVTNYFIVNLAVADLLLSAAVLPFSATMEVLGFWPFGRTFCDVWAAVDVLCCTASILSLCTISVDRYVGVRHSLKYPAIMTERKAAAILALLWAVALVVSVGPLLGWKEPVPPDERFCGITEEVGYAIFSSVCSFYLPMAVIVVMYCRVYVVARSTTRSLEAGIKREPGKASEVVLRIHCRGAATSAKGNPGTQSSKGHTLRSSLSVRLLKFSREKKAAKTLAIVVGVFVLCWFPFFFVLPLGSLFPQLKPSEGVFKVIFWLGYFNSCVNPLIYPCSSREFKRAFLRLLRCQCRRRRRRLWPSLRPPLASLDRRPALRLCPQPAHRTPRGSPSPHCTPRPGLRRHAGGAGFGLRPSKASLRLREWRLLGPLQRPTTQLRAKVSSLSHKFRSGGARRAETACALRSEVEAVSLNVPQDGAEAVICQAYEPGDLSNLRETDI
T1 sequence (P97717 whole entry): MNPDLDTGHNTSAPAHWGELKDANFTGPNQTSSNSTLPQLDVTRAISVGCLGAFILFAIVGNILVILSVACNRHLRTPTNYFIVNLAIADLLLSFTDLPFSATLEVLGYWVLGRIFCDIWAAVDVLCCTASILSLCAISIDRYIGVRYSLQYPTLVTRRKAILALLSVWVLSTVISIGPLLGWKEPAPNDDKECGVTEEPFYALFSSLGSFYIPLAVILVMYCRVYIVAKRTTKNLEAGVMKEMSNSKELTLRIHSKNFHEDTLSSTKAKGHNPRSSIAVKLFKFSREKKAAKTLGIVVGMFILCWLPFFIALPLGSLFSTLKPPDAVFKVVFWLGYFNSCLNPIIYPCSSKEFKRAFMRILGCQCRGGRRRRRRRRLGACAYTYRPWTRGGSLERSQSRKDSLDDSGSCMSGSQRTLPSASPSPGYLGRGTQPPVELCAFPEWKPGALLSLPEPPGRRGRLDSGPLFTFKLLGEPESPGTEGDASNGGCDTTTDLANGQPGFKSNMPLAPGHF
T1 sequence (P97718 whole entry): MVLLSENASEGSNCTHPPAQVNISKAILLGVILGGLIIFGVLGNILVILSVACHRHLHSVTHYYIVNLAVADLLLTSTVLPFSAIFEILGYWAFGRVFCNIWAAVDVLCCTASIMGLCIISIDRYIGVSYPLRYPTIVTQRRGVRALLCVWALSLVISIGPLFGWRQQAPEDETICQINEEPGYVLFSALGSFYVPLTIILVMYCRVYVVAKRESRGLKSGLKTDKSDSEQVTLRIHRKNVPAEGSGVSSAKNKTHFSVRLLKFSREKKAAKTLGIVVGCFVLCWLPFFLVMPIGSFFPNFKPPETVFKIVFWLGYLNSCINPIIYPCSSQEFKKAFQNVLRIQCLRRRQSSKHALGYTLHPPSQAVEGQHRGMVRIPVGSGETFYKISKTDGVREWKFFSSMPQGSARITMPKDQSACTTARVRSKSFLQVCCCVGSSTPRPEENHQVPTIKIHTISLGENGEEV
Procedure, shortened: (§1)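 Mouse hippocampal homogenate incubated with 1.5 nM [³H]prazosin and competing ligand across a concentration series. Bound radioligand was expressed as displacement relative to control. IC₅₀ was obtained from non-linear regression fitting of concentration-effect curves, and curve fits were compared with tamsulosin.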

[3] = test system: Mus musculus; test: Anti-depressant-like activity in mouse assessed as time spent immobile at 0.1 mg/kg, ip administered 60 mins prior to testing measured for 6 mins by tail suspension test (reference value: 186.9 +/- 13.2 secs); type: functional
[4] = test system: Mus musculus; test: Toxicity in mouse assessed as suppression of locomotion at 1 mg/kg, ip measured for 5 mins; type: organism-based; details: in vivo
[5] = test system: Mus musculus; test: Toxicity in mouse assessed as suppression of locomotion at 10 mg/kg, ip measured for 5 mins; type: organism-based; details: in vivo
[6] = test system: Mus musculus; test: Anti-depressant-like activity in mouse assessed as time spent immobile at 1 mg/kg, ip administered 60 mins prior to testing measured for 6 mins by tail suspension test (reference value: 186.9 +/- 13.2 secs); type: functional
[7] = test system: Mus musculus; test: Anti-depressant-like activity in mouse assessed as time spent immobile at 3.2 mg/kg, ip administered 60 mins prior to testing measured for 6 mins by tail suspension test (reference value: 186.9 +/- 13.2 secs); type: functional
[8] = target: T2, alpha1 adrenoceptor (Mus musculus, UniProt P97714+P97717+P97718); test: Displacement of [3H]prazosin from alpha1 adrenoceptor in C57BL/6 mouse hippocampal homogenates assessed as remaining receptor bound [3H]prazosin levels at 0.001 uM after 40 mins by liquid scintillation counting method relative to control; details: probe [3H]prazosin, read-out: Activity; procedure, shortened: as §1
T2 sequence (P97714 whole entry): T1 sequence (P97714 whole entry)
T2 sequence (P97717 whole entry): T1 sequence (P97717 whole entry)
T2 sequence (P97718 whole entry): T1 sequence (P97718 whole entry)

[9] = target: T2, alpha1 adrenoceptor; test: Displacement of [3H]prazosin from alpha1 adrenoceptor in C57BL/6 mouse hippocampal homogenates assessed as remaining receptor bound [3H]prazosin levels at 1 uM after 40 mins by liquid scintillation counting method relative to control; details: probe [3H]prazosin, read-out: Activity; procedure, shortened: as §1
[10] = target: T2, alpha1 adrenoceptor; test: Displacement of [3H]prazosin from alpha1 adrenoceptor in C57BL/6 mouse hippocampal homogenates assessed as remaining receptor bound [3H]prazosin levels at 0.01 uM after 40 mins by liquid scintillation counting method relative to control; details: probe [3H]prazosin, read-out: Activity; procedure, shortened: as §1
[11] = target: T2, alpha1 adrenoceptor; test: Displacement of [3H]prazosin from alpha1 adrenoceptor in C57BL/6 mouse hippocampal homogenates assessed as remaining receptor bound [3H]prazosin levels at 0.1 uM after 40 mins by liquid scintillation counting method relative to control; details: probe [3H]prazosin, read-out: Activity; procedure, shortened: as §1
[12] = target: T2, alpha1 adrenoceptor; test: Displacement of [3H]prazosin from alpha1 adrenoceptor in C57BL/6 mouse hippocampal homogenates assessed as remaining receptor bound [3H]prazosin levels at 100 uM after 40 mins by liquid scintillation counting method relative to control; details: probe [3H]prazosin, read-out: Activity; procedure, shortened: as §1
[13] = target: T2, alpha1 adrenoceptor; test: Displacement of [3H]prazosin from alpha1 adrenoceptor in C57BL/6 mouse hippocampal homogenates assessed as remaining receptor bound [3H]prazosin levels at 10 uM after 40 mins by liquid scintillation counting method relative to control; details: probe [3H]prazosin, read-out: Activity; procedure, shortened: as §1
[14] = test system: Mus musculus; test: Toxicity in mouse assessed as mortality at 10 mg/kg, ip measured for 5 mins; type: organism-based; details: in vivo
Procedure, shortened: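 Mice were given an intraperitoneal injection of the compound, with D-22 dosed over 0.01–10.0 mg/kg and analogues at equivalent doses. Each mouse was placed at once in an infrared beam-break activity chamber. Beam breaks were counted per 5 min period over a four-hour session, and deaths at the 10 mg/kg dose were recorded in the locomotor dose groups.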

[15] = target: T2, alpha1 adrenoceptor; test: Displacement of [3H]prazosin from alpha1 adrenoceptor in C57BL/6 mouse hippocampal homogenates assessed as remaining receptor bound [3H]prazosin levels at 0.0001 uM after 40 mins by liquid scintillation counting method relative to control; details: probe [3H]prazosin, read-out: Activity; procedure, shortened: as §1
[16] = target: T2, alpha1 adrenoceptor; test: Displacement of [3H]prazosin from alpha1 adrenoceptor in C57BL/6 mouse hippocampal homogenates assessed as remaining receptor bound [3H]prazosin levels at 3 uM after 40 mins by liquid scintillation counting method relative to control; details: probe [3H]prazosin, read-out: Activity; procedure, shortened: as §1
[17] = target: T2, alpha1 adrenoceptor; test: Displacement of [3H]prazosin from alpha1 adrenoceptor in C57BL/6 mouse hippocampal homogenates assessed as remaining receptor bound [3H]prazosin levels at 0.03 uM after 40 mins by liquid scintillation counting method relative to control; details: probe [3H]prazosin, read-out: Activity; procedure, shortened: as §1
[18] = target: T2, alpha1 adrenoceptor; test: Displacement of [3H]prazosin from alpha1 adrenoceptor in C57BL/6 mouse hippocampal homogenates assessed as remaining receptor bound [3H]prazosin levels at 0.3 uM after 40 mins by liquid scintillation counting method relative to control; details: probe [3H]prazosin, read-out: Activity; procedure, shortened: as §1
[19] = target: T2, alpha1 adrenoceptor; test: Displacement of [3H]prazosin from alpha1 adrenoceptor in C57BL/6 mouse hippocampal homogenates assessed as remaining receptor bound [3H]prazosin levels at 0.003 uM after 40 mins by liquid scintillation counting method relative to control; details: probe [3H]prazosin, read-out: Activity; procedure, shortened: as §1
[20] = target: T2, alpha1 adrenoceptor; test: Displacement of [3H]prazosin from alpha1 adrenoceptor in C57BL/6 mouse hippocampal homogenates assessed as remaining receptor bound [3H]prazosin levels at 30 uM after 40 mins by liquid scintillation counting method relative to control; details: probe [3H]prazosin, read-out: Activity; procedure, shortened: as §1

Compound	IC50 [2] [nM]	activity at 40 min, 0.0001 µM [15] [%]	activity at 40 min, 3 µM [16] [%]	activity at 40 min, 0.03 µM [17] [%]	activity at 40 min, 0.3 µM [18] [%]	activity at 40 min, 0.003 µM [19] [%]	activity at 40 min, 30 µM [20] [%]	Activity [1]	Time [3] [s]	Activity [4]	Activity [5]	Time [6] [s]	Time [7] [s]	activity at 40 min, 0.001 µM [8] [%]	activity at 40 min, 1 µM [9] [%]	activity at 40 min, 0.01 µM [10] [%]	activity at 40 min, 0.1 µM [11] [%]	activity at 40 min, 100 µM [12] [%]	activity at 40 min, 10 µM [13] [%]	Activity [14]
CCN1/C(=C/c2ccc3cc(Cl)ccc3[n+]2CC)C=Cc2ccccc21.[I-]	577							Non-Toxic	189.2	Non-Toxic	Toxic	189.3	140.4							
CCN1/C(=C/c2ccc3cc(OC)ccc3[n+]2CC)C=Cc2ccccc21.[I-]								Non-Toxic	167.2	Non-Toxic	Toxic	135.7	203.1	100	23	97	81	1.3	1.7	Toxic
CCN1/C(=C/c2ccc3cc(Br)ccc3[n+]2CC)C=Cc2ccccc21.[I-]								Non-Toxic	171.3	Non-Toxic	Toxic	190	179	100	43.3	102	67.7	0	1.3	Toxic
CN1/C(=C\c2cc[n+](C)c3ccccc23)C=Cc2ccccc21.O=C([O-])C(F)(F)F								Non-Toxic	200.8	Non-Toxic	Toxic	165.3	150							Toxic
CC(C)[n+]1ccc(/C=C2/C=Cc3ccccc3N2C)c2ccccc21.O=C([O-])C(F)(F)F	1066	100						Non-Toxic	198.3	Non-Toxic	Toxic	152.8	170.3	100	52.3	97.3	89.7	3.3	6.7	
Cc1ccnc2ccccc12														100	8.3	26.3	2.7	0	3	

Now from value to compound, other results behind:

IC50 [2] [nM]	activity at 40 min, 0.0001 µM [15] [%]	activity at 40 min, 3 µM [16] [%]	activity at 40 min, 0.03 µM [17] [%]	activity at 40 min, 0.3 µM [18] [%]	activity at 40 min, 0.003 µM [19] [%]	activity at 40 min, 30 µM [20] [%]	Compound	Activity [1]	Time [3] [s]	Activity [4]	Activity [5]	Time [6] [s]	Time [7] [s]	activity at 40 min, 0.001 µM [8] [%]	activity at 40 min, 1 µM [9] [%]	activity at 40 min, 0.01 µM [10] [%]	activity at 40 min, 0.1 µM [11] [%]	activity at 40 min, 100 µM [12] [%]	activity at 40 min, 10 µM [13] [%]	Activity [14]
348							CCN1/C(=C/c2ccc3cc(F)ccc3[n+]2CC)C=Cc2ccccc21.[I-]	Non-Toxic	185.5	Non-Toxic	Toxic	198.1	113.5							
711	100	52	119	94	130	-3	CCN1/C(=C/c2ccc3cc(I)ccc3[n+]2CC)C=Cc2ccccc21.[I-]	Non-Toxic	183	Non-Toxic	Non-Toxic	184.5	167.6	111	39.3	98.3	96	12.3	-2.8	
60	100			8	84	-5	CCN1/C(=C/c2ccc3ccccc3[n+]2CC)C=Cc2ccccc21.[I-]	Non-Toxic		Toxic		185.8	149.3	92.8	16.6	81.2	44.6	13.3	12.6	
1.8							CCOc1ccccc1OCCN[C@H](C)Cc1ccc(OC)c(S(N)(=O)=O)c1 [TAMSULOSIN]													
